The test system of data set [1] is Influenza A virus. In words: Antiviral activity against Influenza A virus (A/Puerto Rico/8/34(H1N1)) infected in Kunming mouse assessed as intact columnar epithelium in bronchiole without inflammatory cell infiltration at 20 mg/kg/day, po qd for 4 days by hematoxylin and eosin staining based assay. To be noted: A/Puerto Rico/8/1934(H1N1). Format: functional, organism-based.

Data set [2] has as its system Influenza A virus. The data set can be described thus: Antiviral activity against Influenza A virus (A/Puerto Rico/8/34(H1N1)) infected in MDCK cells assessed as reduction in virus titer at 10 uM preincubated with virus for 1 hr followed by viral infection measured after 24 hrs by crystal violet staining based plaque assay. It counts as functional, cell-based. The note with it: A/Puerto Rico/8/1934(H1N1). In a few lines: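 PR8 (MOI 1.0) preincubated with compound (2.5–10 μM) 1 h at 37 °C, then used to infect MDCK cells. After adsorption, medium with the same compound concentration was added. At 24 h p.i. supernatant virus titer was measured by plaque assay; n = 3.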

The test system of data set [3] is Influenza A virus. The data set can be described thus: Antiviral activity against Influenza A virus (A/Puerto Rico/8/34(H1N1)) infected in MDCK cells assessed as reduction in viral HA titer by measuring reduction in chicken RBC […] after 24 hrs by hemagglutination test. Format: functional, cell-based. The note with it: A/Puerto Rico/8/1934(H1N1). In a few lines: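 MDCK cells infected at MOI 3.0 (single-cycle) with PR8, Cal09 or swine H3N2 Minnesota, then treated with compound for 24 h. Supernatant HA titers were read by 2-fold serial dilution with an equal volume of 1% chicken RBCs, 60 min at 4 °C. Expressed as percent of untreated-cell HA titer; IC50 derived; n = 4.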

Data set [4] deals with Influenza A virus. The data set can be described thus: Antiviral activity against Influenza A virus (A/Puerto Rico/8/34(H1N1)) infected in Kunming mouse assessed as survival rate at 20 mg/kg/day, po qd for 7 days measured on day 14 post infection (reference value: 30%). It counts as functional. To be noted: A/Puerto Rico/8/1934(H1N1).
Data set [5] is described as follows: Selectivity index, ratio of CC50 for MDCK cells to IC50 for Influenza A virus (A/Puerto Rico/8/34(H1N1)) infected in MDCK cells assessed as reduction in virus-induced cytopathic effect. It counts as toxicity, cell-based. The note with it: dog, read-out: Ratio CC50/IC50.
The subject of data set [6] is Influenza A virus. The data set can be described thus: Antiviral activity against Influenza A virus (A/Puerto Rico/8/34(H1N1)) infected in Kunming mouse assessed as viral titer reduction in lungs at 20 mg/kg/day, po qd for 4 days measured on day 4 post last dose by crystal violet staining based plaque assay. The note with it: A/Puerto Rico/8/1934(H1N1). It counts as functional, organism-based. In a few lines:
(§1)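 Female 4-week-old Kunming mice infected intranasally with PR8 (4 HAU/mouse). Oral gavage once daily began 2 h post-inoculation; placebo control. Mice euthanised on day 4; lungs homogenised in PBS and titrated by plaque assay on cell monolayers (agarose overlay, 3 days, crystal violet).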

The next data set concerns NCI-H1299. The data set can be described thus: Cytotoxicity against human H1299 cells at 20 uM after 48 hrs by resazurin based fluorescence method. The note with it: nci-h1299, 48 h. It counts as cell-based. In a few lines: (§2)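 Confluent MDCK, A549 or H1299 cells exposed in triplicate to compound for 48 h at 37 °C (A549/H1299 at 20 μM). Resazurin added to 0.2 mg/mL final for 16 h. Fluorescence read at ex 544 / em 595 nm; viability as % of untreated.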

Another data set deals with A549. The data set can be described thus: Cytotoxicity against human A549 cells at 20 uM after 48 hrs by resazurin based fluorescence method. To be noted: a549, 48 h. It counts as cell-based. In a few lines: as §2
In general terms: The colour change of resazurin is a common sign of viable cells or microbes.

Data set [7] can be described thus: Cytotoxicity against MDCK cells after 48 hrs by resazurin based fluorescence method. Format: cell-based, Canis lupus familiaris. The note with it: dog. In a few lines: as §2
For data set [8], the system named is Influenza A virus. In words: Antiviral activity against Influenza A virus (A/Puerto Rico/8/34(H1N1)) infected in A549 cells assessed as reduction in localization of viral NP protein in nucleus at 10 uM preincubated with virus at 37 degC for 1 hr followed by viral adsorption at 4 degC for 1 hr and subsequent infection in A549 cells measured at 2 to 4 hrs post infection by FITC-staining based immunofluorescence microscopic method. Format: functional, cell-based. The note with it: A/Puerto Rico/8/1934(H1N1). In a few lines: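 PR8 (MOI 1.0) pretreated with 10 μM compound 1 h at 37 °C, adsorbed 1 h at 4 °C, then A549 cells were kept in infecting medium with 10 μM compound. Fixed with 4% paraformaldehyde at 2 or 4 h p.i., permeabilised with Triton X-100 and blocked. Anti-NP plus FITC secondary, confocal imaging; nuclear NP intensity per unit area quantified (n = 30 images).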

The test system of data set [9] is Influenza A virus (A/Puerto Rico/8/1934(H1N1)). In words: Inhibition of Influenza A virus (A/Puerto Rico/8/34(H1N1)) neuraminidase using MUNANA as substrate preincubated for 30 mins followed by substrate addition measured after 30 mins by fluorescence assay relative to control. In a few lines: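 Inactivated PR8 virus supernatant mixed with compound (10 μM) in 33 mM MES […], 4 mM CaCl2 for 30 min at 37 °C. MUNANA (20 μM) was added for 30 min at 37 °C and the reaction stopped with glycine/ethanol pH 10.7. Fluorescence read at ex 360 / em 440 nm; zanamivir 10 μM as reference; n = 3.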

Data set [10] can be described thus: Drug uptake in human A549 cell membranes at 20 uM after 4 hrs by DAPI staining based confocal microscopic analysis. Format: ADME. The note with it: a549, 4 h. The procedure, abridged:
(§3)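 A549 cells incubated with 20 μM compound 4 h at 37 °C, then fixed and DAPI-stained. Compound intrinsic fluorescence located by confocal microscopy.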

Data set [11] concerns Influenza A virus. In words: Antiviral activity against Influenza A virus (A/Puerto Rico/8/34(H1N1)) infected in MDCK cells assessed as virus yeild reduction preincubated with virus at 37 degreeC for 1 hr followed by viral infection for 1 hr measured after 3 days by crystal violet staining based plaque assay. To be noted: A/Puerto Rico/8/1934(H1N1). It counts as functional, cell-based. In a few lines:
(§4)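 Plaque reduction: about 50–100 PFU/well of PR8, Cal09 or Minnesota preincubated with compound (0–10 μM) 1 h at 37 °C. Mixture then adsorbed to MDCK monolayers 1 h at 4 °C. Overlay was DMEM with 1.5% agarose, DEAE-dextran and 1 μg/mL TPCK-trypsin for 3 days at 37 °C. Glutaraldehyde fix, crystal violet stain, plaque count; IC50 derived; n = 4.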

The test system of data set [12] is Influenza A virus (A/California/04/2009(H1N1)). In words: Antiviral activity against Influenza A virus (A/California/04/2009(H1N1)) infected in MDCK cells assessed as virus yeild reduction preincubated with virus at 37 degC for 1 hr followed by viral infection for 1 hr measured after 3 days by crystal violet staining based plaque assay. It counts as functional, cell-based. The procedure, abridged: as §4

For data set [13], the system named is Influenza A virus. The data set can be described thus: Antiviral activity against Influenza A virus (A/Puerto Rico/8/34(H1N1)) infected in Kunming mouse assessed as intact columnar epithelium in bronchiole without inflammatory cell infiltration at 10 mg/kg/day, po qd for 4 days by hematoxylin and eosin staining based assay. Format: functional, organism-based. The note with it: A/Puerto Rico/8/1934(H1N1).

The nature of data set [14]: Drug uptake in human A549 cells at 20 uM after 4 hrs by DAPI staining based confocal microscopic analysis. To be noted: a549, 4 h. It counts as ADME, cell-based. The procedure, abridged: as §3
In data set [15] the test system is Influenza A virus. The data set can be described thus: Antiviral activity against Influenza A virus (A/swine/Minnesota/02719/2009(H3N2)) infected in MDCK cells assessed as virus yeild reduction preincubated with virus at 37 degC for 1 hr followed by viral infection for 1 hr measured after 3 days by crystal violet staining based plaque assay. Format: functional, cell-based. In a few lines: as §4

The nature of data set [16]: Drug uptake in human A549 cell nucleus at 20 uM after 4 hrs by DAPI staining based confocal microscopic analysis. It counts as ADME. The note with it: a549, 4 h. The procedure, abridged: as §3
In data set [17] the test system is Influenza A virus. In words: Antiviral activity against Influenza A virus (A/Puerto Rico/8/34(H1N1)) infected in Kunming mouse assessed as pulmonary viral titer reduction at 10 mg/kg/day, po qd for 4 days measured on day 4 post last dose by crystal violet staining based plaque assay. The note with it: A/Puerto Rico/8/1934(H1N1). It counts as functional, organism-based. In a few lines:
as §1

Data set [18] in a line: Drug uptake in human A549 cell cytoplasm at 20 uM after 4 hrs by DAPI staining based confocal microscopic analysis. The note with it: a549, 4 h. It counts as ADME. The procedure, abridged: as §3
The test system of data set [19] is Influenza A virus. In words: Antiviral activity against Influenza A virus (A/Puerto Rico/8/34(H1N1)) infected in MDCK cells assessed as reduction in virus-induced cytopathic effect after 48 hrs by crystal violet staining based assay. It counts as functional, cell-based. To be noted: A/Puerto Rico/8/1934(H1N1). In a few lines: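 MDCK cells infected with PR8 at MOI 0.1; compounds added in triplicate after inoculum removal. After 48 h cells were fixed with 4% formaldehyde and stained with 0.1% crystal violet. Dye was methanol-solubilised and read at 570 nm; IC50 was the concentration halving CPE.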

The nature of data set [20]: Selectivity index, ratio of CC50 for MDCK cells to IC50 for Influenza A virus (A/Puerto Rico/8/34(H1N1)) infected in MDCK cells by plaque assay. Format: toxicity, cell-based. The note with it: dog, read-out: Ratio CC50/IC50.

The values below come from ChEMBL document CHEMBL4043073, “Boronic Acid Modifications Enhance the Anti-Influenza A Virus Activities of Novel Quindoline Derivatives” (J Med Chem, 2017).

pIC50: −log10 of the molar value. Calls of active or inactive are those of the source. The calls are words filed in the database; no cut-off is given here.

As to `CCOC(=O)C1=C[C@@H](OC(CC)CC)[C@H](NC(C)=O)[C@@H](N)C1` [OSELTAMIVIR], the result with Influenza A virus [1], in the data set on Influenza A virus [2], with Influenza A virus [3] and in the data set on Influenza A virus [6] was Active. Besides, in the data set on Influenza A virus [4], the survival at 20 mg/kg/day was 80%. Besides, in data set [5], the selectivity ratio is 36.2.

As to `Nc1ccc(Nc2c3ccccc3nc3c2[nH]c2ccccc23)cc1`, the Activity entry with NCI-H1299 and with A549 was “Non-Toxic” each time.

For `Nc1cccc(Nc2c3ccccc3nc3c2[nH]c2ccccc23)c1`, the Activity entry in the data set with NCI-H1299 and in the data set with A549 was “Non-Toxic” each time.

As for `O=C(Nc1cccc(Nc2c3ccccc3nc3c2[nH]c2ccccc23)c1)c1ccc(B(O)O)cc1`, the Activity result in the data set with NCI-H1299 and in the data set on A549 was “Non-Toxic” in each case.

As to `O=C(Nc1ccc(Nc2c3ccccc3nc3c2[nH]c2ccccc23)cc1)c1cccc(B(O)O)c1`, the Activity entry with NCI-H1299 and with A549 was “Non-Toxic” in each case.

As to `O=C(Nc1ccccc1Nc1c2ccccc2nc2c1[nH]c1ccccc12)c1ccc(B(O)O)cc1`, the cytotoxic concentration (CC50) at 48 h in [7] amounted to 78.6 µM. In addition, the result (with Influenza A virus [8]; in the data set with Influenza A virus [2]; in the data set on Influenza A virus [3]; in the data set with Influenza A virus [11]; in [12]; in the data set on Influenza A virus [13]) was Active. Besides, the result in the data set on Influenza A virus [15] and in the data set on Influenza A virus [17] was Active. Also, the Activity result in the data set on NCI-H1299 and with A549 was “Non-Toxic” in each case. The inhibition in data set [9] came out at 56%. The Drug uptake entry in data set [10] is “Active”; in [14], “Active”; in data set [16] it was “Not Active”; in data set [18] it was “Active”.

Take `O=C(Nc1cccc(Nc2c3ccccc3nc3c2[nH]c2ccccc23)c1)c1cccc(B(O)O)c1`: the Activity entry with NCI-H1299 and with A549 was “Non-Toxic” each time.

Take `Nc1ccccc1Nc1c2ccccc2nc2c1[nH]c1ccccc12`: in data set [7], the half-maximal cytotoxic concentration (CC50) at 48 h worked out at 37.9 µM. The outcome (with Influenza A virus [8]; in the data set with Influenza A virus [3]; in the data set on Influenza A virus [11]; in [12]; with Influenza A virus [13]; in the data set with Influenza A virus [15]) was Active. Further, the negative logarithm of the IC50 (pIC50) was 4.59 in the data set on Influenza A virus [2] and 4.32 in the data set with Influenza A virus [19]. The Activity result in the data set on NCI-H1299 and in the data set on A549 was “Non-Toxic” throughout. Further, in data set [9], the inhibition result was “inactive”. Also, the Drug uptake entry in data set [14] and in data set [16] was “Active” each time. For the same compound, the selectivity ratio amounted to 1.5 in data set [20] and 0.8 in data set [5]. In addition, in the data set on Influenza A virus [17], the outcome was inactive.

As to `O=C(Nc1ccc(Nc2c3ccccc3nc3c2[nH]c2ccccc23)cc1)c1ccc(B(O)O)cc1`, the Activity entry with NCI-H1299 and in the data set on A549 was “Non-Toxic” each time.

For `CC(=O)N[C@H]1[C@H]([C@H](O)[C@H](O)CO)OC(C(=O)O)=C[C@@H]1NC(=N)N`, the inhibition in data set [9] is more than 85%.

As usually defined, the CC50 is the concentration giving 50% cytotoxicity. What is called inhibition is the relative decrease from the control value, in per cent. One may read the pIC50 as the IC50 on a negative log10 scale, so that one unit is a factor of ten.
